Assay outcomes deposited in PubChem by several laboratories.
Shown are actives, neighbours in structure and some others; about 1.2% of the full set was active somewhere.
FN deposition inh: fibronectin deposition inhibition | AH1F fibroblasts, Alexa488-fibronectin deposition fluorescence, overnight | inhibition, % at 12.6 µM | 0.086% of 350,000 active | AID 743247;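 active means mean inhibition across replicates of 30% or more, regardless of how many single replicates reach that level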;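 further: positive control wells lacked labelled fibronectin entirely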
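Schedule: 1 h cell adhesion before compound, then overnight fibronectin incubation; test system: AH1F fibroblast monolayer depositing Alexa488-labelled fibronectin into matrix; quantity: 10000 AH1F cells per well; probe or stimulus: fluorescent fibronectin at 24 nM final; signal: fluorescence, ex 485 nm, em 525 nm; evaluation: percent inhibition as loss of matrix-bound fibronectin fluorescence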
ABHD5 PLIN5 PPI: ABHD5-PLIN5 protein interaction inhibition. Q00G26+Q8WTS1. Split G. princeps luciferase complementation, luminescence, 4 h. inhibition, % at 4 µM. 0.78% of 360,000 active. AID 602281;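 active means inhibition above the mean inhibition across every tested compound plus 3 SD, cut at about 22% in these data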;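 further: 0% = DMSO only wells and the 100% control is not disclosed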
A3A deaminase: blocks human APOBEC3A ssDNA deamination | AID 493011 | 0.41% of 330,000 active | P31941 | recombinant A3A, FAM/TAMRA ssDNA deamination fluorescence | inhibition, % at 20 µM;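 active means at least 40% inhibition at 20 µM here, with at most 30% in a related deaminase screen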;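 further: plate controls were A3A with DMSO for no effect and wells lacking A3A enzyme for full effect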
Target sequence (P31941 whole entry, looked up): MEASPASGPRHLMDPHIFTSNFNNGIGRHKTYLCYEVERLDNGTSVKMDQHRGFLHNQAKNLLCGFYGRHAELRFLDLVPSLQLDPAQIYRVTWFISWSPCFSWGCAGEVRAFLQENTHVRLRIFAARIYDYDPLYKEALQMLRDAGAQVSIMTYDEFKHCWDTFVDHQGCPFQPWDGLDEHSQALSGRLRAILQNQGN
APOBEC3G inh: inhibitors of human APOBEC3G DNA deaminase; Q9HC16; recombinant A3G, ssDNA deamination FAM/TAMRA fluorescence; 0.28% of 330,000 active; inhibition, % at 20 µM;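 active means inhibition of at least 40% at 20 µM, with no more than 30% in the related APOBEC3A deaminase screen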;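 further: plate controls were DMSO wells with A3G for no effect and wells lacking A3G enzyme for full effect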
Target sequence (Q9HC16 whole entry, looked up): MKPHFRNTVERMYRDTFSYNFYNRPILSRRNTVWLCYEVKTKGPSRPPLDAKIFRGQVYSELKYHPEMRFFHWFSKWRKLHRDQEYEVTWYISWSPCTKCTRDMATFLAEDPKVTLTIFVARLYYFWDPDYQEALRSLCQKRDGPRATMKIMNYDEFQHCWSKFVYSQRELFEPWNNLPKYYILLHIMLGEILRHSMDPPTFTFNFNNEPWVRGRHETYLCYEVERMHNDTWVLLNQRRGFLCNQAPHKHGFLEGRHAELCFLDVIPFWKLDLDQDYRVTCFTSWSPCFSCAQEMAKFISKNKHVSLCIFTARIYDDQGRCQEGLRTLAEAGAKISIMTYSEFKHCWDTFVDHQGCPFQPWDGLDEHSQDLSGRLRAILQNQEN
ABHD5-PLIN5 conf: ABHD5-PLIN5 interaction inhibition, confirmed | shares compounds with ABHD5 PLIN5 PPI | biochemical ABHD5-PLIN5 interaction, luminescence | inhibition, % at 4 µM | 67% of 2,200 active | AID 651612; in the data active means inhibition above about 23%;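 further: 0% = DMSO vehicle wells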
HNF4 split-luc: HNF4 split-luciferase signal hit, counter-screen; shares compounds with ABHD5 PLIN5 PPI; 77% of 2,200 active; HNF4 dimerization, luminescence, biochemical; inhibition, % at 4 µM;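 active means mean inhibition across replicate wells exceeding the computed hit threshold, cut at about 13% in these data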;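 further: light from luciferase halves that rejoin when HNF4 fusion proteins dimerize; 0% = DMSO only wells and the 100% control is not given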
An asterisk follows results filed as active; ! = repeats disagree.

For COCC(=O)N(C)C[C@H]1Oc2cc(-c3ccc(F)cc3)ccc2S(=O)(=O)N([C@H](C)CO)C[C@@H]1C the results were FN deposition inh 0.
`Cc1ccccc1-n1c(=O)cc(N2CCN(C(=O)c3ccco3)CC2)[nH]c1=O` gave FN deposition inh -3, ABHD5 PLIN5 PPI 25*, A3A deaminase 1, APOBEC3G inh -1, ABHD5-PLIN5 conf 4 and HNF4 split-luc 7.
`COc1cc(-c2cc(C(=O)Nc3ccc(N4CCOCC4)cc3)c3ccccc3n2)cc(OC)c1OC` gave FN deposition inh 0, ABHD5 PLIN5 PPI 24*, A3A deaminase 2, APOBEC3G inh 15, ABHD5-PLIN5 conf 8 and HNF4 split-luc 0.
`COc1cc(NC(=O)C/C(C)=N/NC(=O)C(=O)NC2CCCCC2)c(OC)cc1Cl` gave FN deposition inh 0, ABHD5 PLIN5 PPI 24*, A3A deaminase -3, APOBEC3G inh -8, ABHD5-PLIN5 conf 6 and HNF4 split-luc 5.
`C[C@H]1CN(C)C(=O)Cc2cc(N(C)C)ccc2O[C@H]1CN(C)S(C)(=O)=O` gave FN deposition inh 0.
CSc1nnc(NC(=O)c2nc(S(=O)(=O)Cc3ccccc3)ncc2Cl)s1 was read as FN deposition inh -16, ABHD5 PLIN5 PPI 23*, A3A deaminase -3, APOBEC3G inh -7, ABHD5-PLIN5 conf 69* and HNF4 split-luc 42*.
For O=C(/C=C/c1cccc(Cl)c1)c1nc2ccccc2[nH]1 the results were FN deposition inh -1, ABHD5 PLIN5 PPI 61*, A3A deaminase -1, APOBEC3G inh 1, ABHD5-PLIN5 conf 98* and HNF4 split-luc 99*.
For O=C(O)CCC(=O)Nc1sc2c(c1C(=O)Nc1ccccc1)CCCCC2 the results were FN deposition inh -10, ABHD5 PLIN5 PPI 24*, A3A deaminase -2, APOBEC3G inh 5, ABHD5-PLIN5 conf 9 and HNF4 split-luc -15.
For Cc1noc(C)c1S(=O)(=O)Nc1ccc2c(c1)C(=O)N([C@H](C)CO)C[C@H](C)[C@H](CN(C)C)OCCCC[C@H](C)O2 the results were FN deposition inh -5.
`C[C@@]12C(C[C@H](O)[C@@]34C[C@@H](CCC13)[C@@H](CO)C4=O)[C@](C)(C(=O)O)CC[C@@H]2O` (some centres not stated) gave FN deposition inh -2 and ABHD5 PLIN5 PPI 12.
Screening COc1ccc(C)c2sc(N(CCN(C)C)C(=O)/C=C/c3cccs3)nc12 returned FN deposition inh 5, ABHD5 PLIN5 PPI 35*, A3A deaminase -5, APOBEC3G inh -4, ABHD5-PLIN5 conf 23* and HNF4 split-luc 8.
Screening O=C(CC1SC2=NCCN2C1=O)Nc1ccc(Br)cc1 (configuration not stated) returned FN deposition inh -5, ABHD5 PLIN5 PPI -4, A3A deaminase -4 and APOBEC3G inh -2.
C[C@@H]1CN([C@@H](C)CO)C(=O)c2cccc(NC(=O)c3nc4ccccc4s3)c2O[C@H]1CN(C)Cc1ccc(C(=O)O)cc1 was read as FN deposition inh 4.
`C[C@H]1CN([C@@H](C)CO)C(=O)c2cc(C3=CCCCC3)cnc2O[C@@H]1CN(C)C(=O)c1cccnc1` gave FN deposition inh -18.
CCCCCn1c(=NC(=O)c2ccco2)c(C(=O)OCC)cc2c(=O)n3ccccc3nc21 was read as FN deposition inh 12, ABHD5 PLIN5 PPI 56*!, A3A deaminase 7, APOBEC3G inh 3, ABHD5-PLIN5 conf 18 and HNF4 split-luc 25*.
Screening Nc1nonc1-c1nc2ccccc2n1CC(=O)Nc1ccccc1 returned FN deposition inh -1, ABHD5 PLIN5 PPI -3, A3A deaminase 3 and APOBEC3G inh -7.
COC(=O)C(=Cc1ccc(-c2ccsc2C(=O)OC)o1)C(=O)OC was read as FN deposition inh 9, ABHD5 PLIN5 PPI 23*, A3A deaminase 1, APOBEC3G inh -1, ABHD5-PLIN5 conf 24* and HNF4 split-luc 37*.
`Cc1cc(C)c2sc(N(CCCN(C)C)C(=O)c3ccc(Br)s3)nc2c1` gave FN deposition inh -12, ABHD5 PLIN5 PPI 23*, A3A deaminase -1, APOBEC3G inh -4, ABHD5-PLIN5 conf 17 and HNF4 split-luc 9.
Cc1nn(CC(=O)N2CCC(N3CCCCC3)CC2)c(=O)c2c1sc1ccccc12 was read as FN deposition inh 9, ABHD5 PLIN5 PPI 7, A3A deaminase -3 and APOBEC3G inh -4.
`Cc1ccc(CNC(=O)c2cccc3c2C(=O)c2ccc(N4CCOCC4)cc2S3(=O)=O)cc1` gave FN deposition inh 0, ABHD5 PLIN5 PPI 5, A3A deaminase -5 and APOBEC3G inh -13.
Screening CN(c1ccccc1)S(=O)(=O)c1ccc(NC(=O)c2nc(S(C)(=O)=O)ncc2Cl)cc1 returned FN deposition inh 16, ABHD5 PLIN5 PPI 78*, A3A deaminase -5, APOBEC3G inh -4, ABHD5-PLIN5 conf 91* and HNF4 split-luc 106*.
For Cc1ccc(CNC(=O)CC(C)S(=O)(=O)c2ccc3c(c2)NC(=O)CS3)o1 (configuration not stated) the results were FN deposition inh -2, ABHD5 PLIN5 PPI 38*, A3A deaminase -7, APOBEC3G inh -6, ABHD5-PLIN5 conf 12 and HNF4 split-luc 22*.
C[C@H](CO)N1C[C@H](C)[C@@H](CN(C)Cc2ccc3c(c2)OCO3)OCc2ccccc2-c2c(n(C)c3ccccc23)C1=O was read as FN deposition inh -2.
O=C(O)/C=C/C(=O)Nc1ccc(O)cc1 was read as FN deposition inh -1, ABHD5 PLIN5 PPI -2, A3A deaminase 4 and APOBEC3G inh -7.
For CCNC(=O)C[C@H]1CC[C@@H]2[C@H](COc3ccc(NC(=O)c4cccc(OC)c4)cc3C(=O)N2C)O1 the results were FN deposition inh -8.
Cc1ccc2cc(/C=C/C(=O)c3ccco3)c(Cl)nc2c1 was read as FN deposition inh 3, ABHD5 PLIN5 PPI 45*, A3A deaminase -1, APOBEC3G inh -8, ABHD5-PLIN5 conf 96* and HNF4 split-luc 99*.
COCc1cn(CC[C@@H]2CC[C@H](NC(=O)c3ccncc3)[C@@H](CO)O2)nn1 was read as FN deposition inh 5.
COC(=O)C[C@@H]1CC[C@@H]2[C@H](COC[C@@H](O)CN2CCC(F)(F)F)O1 was read as FN deposition inh -3.
For O=C(/C(=C/c1ccccc1)n1cncn1)c1ccc(Cl)cc1Cl the results were FN deposition inh 8, ABHD5 PLIN5 PPI 33*, A3A deaminase 3, APOBEC3G inh 1, ABHD5-PLIN5 conf 90* and HNF4 split-luc 57*.
`CCCCN1C(=O)/C(=C/C=C2\SCCN2C)SC1=S` gave FN deposition inh 7, ABHD5 PLIN5 PPI 30*, A3A deaminase -1, APOBEC3G inh -8, ABHD5-PLIN5 conf 25* and HNF4 split-luc 21*.
